In ChEMBL document CHEMBL5712897, “EZH2 inhibits autophagic cell death of aortic vascular smooth muscle cells to affect aortic dissection” (2018) one finds Activity and inhibition data, which are given here for two molecules.

SMILES strings stand for the structures. Active and inactive are the calls of the source. No cut-off for these calls is given here.

Test [1] can be described thus: Induction of apoptosis in mouse MOVAS cells assessed as late apoptotic cells by flow cytometry. The class given is functional. The method in brief: (§1)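 Trypsinized MOVAS cells stained with a PE Annexin V apoptosis detection kit and analysed by flow cytometry, which separated early and late apoptotic populations. Mean ± SD; two-tailed Student's t-test.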
On the technique in general: In flow cytometry, cells or beads pass a laser one at a time.

Test [2] relates to MOVAS. As to the kind of experiment: Cell cycle arrest in mouse MOVAS cells assessed as effect on S-phase cell population by flow cytometry. It counts as functional, cell-based. The method in brief: (§2)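 MOVAS mouse aortic SMCs (about 2–5×10^6) harvested by trypsin, washed twice in PBS, fixed overnight at 4 °C in cold 70% ethanol, then stained 2 h in the dark with RNase A (0.3 mg) and propidium iodide (0.015 mg). Cell-cycle phase distribution read by flow cytometry. Data are mean ± SD, compared by two-tailed t-test.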

Test [3] can be described thus: Induction of apoptosis in mouse MOVAS cells assessed as early apoptotic cells by flow cytometry. The class given is functional. Put shortly:
as §1

Test [4] deals with MOVAS. As to the kind of experiment: Cell cycle arrest in mouse MOVAS cells assessed as effect on G0/G1-phase cell population by flow cytometry. It counts as functional, cell-based. The method in brief: as §2
Test [5] concerns MOVAS. As to the kind of experiment: Cell cycle arrest in mouse MOVAS cells assessed as effect on G2/M-phase cell population by flow cytometry. It counts as functional, cell-based. Put shortly: as §2
Test [6] deals with Histone-lysine N-methyltransferase EZH2 (Mus musculus) (UniProt Q61188). Briefly: Inhibition of EZH2 in mouse MOVAS cells assessed as elevation of LC3-II expression at 5 uM in presence of chloroquine and rapamycin by Western blot analysis. The class given is cell-based. Put shortly: (§3)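 Total protein from MOVAS cells extracted in RIPA buffer. 20 μg per lane resolved by SDS-PAGE and transferred to PVDF. Blocked in 5% non-fat milk, primary antibody overnight at 4 °C, then peroxidase-conjugated secondary and chemiluminescence imaging. Normalized to GAPDH or β-actin loading control. n = 4; mean ± SD versus DMSO, two-tailed t-test.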
A general note: In western blotting, separated proteins are transferred to a membrane and probed.

Test [7] shares this target. Briefly: Inhibition of EZH2 in mouse MOVAS cells assessed as effect on S6 phosphorylation at 5 uM measured after 24 hrs by Western blot analysis. The class given is cell-based. Put shortly:
as §3

The target is the same in test [8]. Briefly: Inhibition of EZH2 in mouse MOVAS cells assessed as reduction in cell count at 5 uM measured after 48 hrs in presence of MEK1 inhibitor PD98059 by cell counting method. It counts as cell-based. The method in brief:
(§4)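 MOVAS cells serum-starved 12 h in DMEM/high glucose, then 2×10^5 cells seeded in six-well plates in medium with 10% FBS. Trypsinized at 12, 24, 36 and 48 h and counted by a single blinded observer. Three replicate wells (n = 3); mean ± SD, two-tailed t-test.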

Test [9] has the same target. As to the kind of experiment: Inhibition of EZH2 in mouse MOVAS cells transfected with shATG5 assessed as increase in LC3-II expression at 5 uM by Western blot analysis. The class given is cell-based. The method in brief:
as §3

Test [10] relates to MOVAS. As to the kind of experiment: Cell cycle arrest in mouse MOVAS cells assessed as effect on G0/G1-phase cell population at 5 uM by flow cytometry. It counts as functional, cell-based. The method in brief:
as §2

In test [11] the target is Histone-lysine N-methyltransferase EZH2 (Mus musculus) (UniProt Q61188). As to the kind of experiment: Inhibition of EZH2 in mouse MOVAS cells assessed as increase in ERK1/2 phosphorylation at 5 uM measured after 6 hrs by Western blot analysis. The class given is cell-based. The method in brief: as §3
For test [12] the target is unchanged. As to the kind of experiment: Inhibition of EZH2 in mouse MOVAS cells transfected with shATG5 assessed as reduction in cell count at 5 uM measured after 48 hrs by light microscopy. The class given is cell-based. The method in brief: (§5)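 Mouse MOVAS VSMCs imaged by light microscopy after 48 h of the indicated treatments (scale bar 200 μm). Lentivirally modified cells were selected with puromycin 2 μg/ml after 48 h infection. Treatments were inhibitor 5 μM, DMSO vehicle, or PD98059 50 μM.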

Test [13] has the same target. Briefly: Inhibition of EZH2 in mouse MOVAS cells assessed as effect on AMPKalpha phosphorylation at 5 uM measured after 24 hrs by Western blot analysis. The class given is cell-based. Put shortly:
as §3

The target is the same in test [14]. Briefly: Inhibition of EZH2 in mouse MOVAS cells transfected with shATG5 assessed as reduction in cell count at 5 uM measured up to 48 hrs by cell counting method. The class given is cell-based. Put shortly: as §4
Test [15] concerns MOVAS. Briefly: Cell cycle arrest in mouse MOVAS cells assessed as effect on S-phase cell population at 5 uM by flow cytometry. The class given is functional, cell-based. Put shortly:
as §2

Test [16] deals with Histone-lysine N-methyltransferase EZH2 (Mus musculus) (UniProt Q61188). As to the kind of experiment: Inhibition of EZH2 in mouse MOVAS cells assessed as elevation of LC3-II expression at 5 uM by Western blot analysis. It counts as cell-based. Put shortly: as §3
For test [17] the target is unchanged. As to the kind of experiment: Inhibition of EZH2 in mouse MOVAS cells assessed as reduction in cell number at 5 uM measured at 24 hrs by cell counting method. The class given is cell-based. Put shortly:
as §4

For test [18] the target is unchanged. As to the kind of experiment: Inhibition of EZH2 in mouse MOVAS cells over-expressing AKT assessed as reduction in H3K27me3 level at 5 uM measured after 24 hrs by Western blot analysis. It counts as cell-based. Put shortly:
as §3

Test [19] has the same target. As to the kind of experiment: Inhibition of EZH2 in mouse MOVAS cells assessed as appearance of double-membraned vacuole containing fragments of cytoplasmic component in presence of rapamycin by transmission electron microscopy. It counts as cell-based. Put shortly: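 MOVAS cells treated with inhibitor or lentivirus, with rapamycin at 150 nM. Fixed in cold 2.5% glutaraldehyde for 30 min, then further fixed overnight at 4 °C, dehydrated in ethanol and acetone, and embedded in epoxy resin. 60-nm sections stained with uranyl acetate and lead citrate and imaged by TEM for double-membraned autophagic vacuoles.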

Test [20] shares this target. As to the kind of experiment: Inhibition of EZH2 in mouse MOVAS cells over-expressing AKT assessed as increase in LC3-II expression at 5 uM measured after 24 hrs by Western blot analysis. It counts as cell-based. The method in brief: as §3
Test [21] shares this target. As to the kind of experiment: Inhibition of EZH2 in mouse MOVAS cells assessed as effect on mTOR phosphorylation at 5 uM measured after 24 hrs by Western blot analysis. It counts as cell-based. Put shortly:
as §3

Test [22] has the same target. As to the kind of experiment: Inhibition of EZH2 in mouse MOVAS cells assessed as reduction in H3K27me2 level at 5 uM measured after 24 hrs by Western blot analysis. It counts as cell-based. The method in brief:
as §3

Test [23] has as its system MOVAS. Briefly: Cell cycle arrest in mouse MOVAS cells assessed as effect on G2/M-phase cell population at 5 uM by flow cytometry. The class given is functional, cell-based. Put shortly: as §2
For test [24], the target named is Histone-lysine N-methyltransferase EZH2 (Mus musculus) (UniProt Q61188). Briefly: Inhibition of EZH2 in mouse MOVAS cells assessed as increase in ATG5 expression at 5 uM measured after 24 hrs by Western blot analysis. The class given is cell-based. The method in brief: as §3
For test [25] the target is unchanged. Briefly: Inhibition of EZH2 in mouse MOVAS cells assessed as increase in LC3-II accumulation at 5 uM measured after 24 hrs in presence of MEK1 inhibitor PD98059 by Western blot analysis. The class given is cell-based. The method in brief:
as §3

For test [26] the target is unchanged. As to the kind of experiment: Inhibition of EZH2 in mouse MOVAS cells assessed as increase in ERK1/2 phosphorylation at 5 uM measured after 6 hrs in presence of MEK1 inhibitor PD98059 by Western blot analysis. The class given is cell-based. The method in brief: as §3
The target is the same in test [27]. As to the kind of experiment: Inhibition of EZH2 in mouse MOVAS cells assessed as elevation of LC3-II expression at 5 uM in presence of chloroquine by Western blot analysis. It counts as cell-based. The method in brief:
as §3

For test [28] the target is unchanged. As to the kind of experiment: Inhibition of EZH2 in mouse MOVAS cells assessed as cell injury at 5 uM measured after 48 hrs by LDH release assay. The class given is cell-based. The method in brief:
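Mouse MOVAS VSMCs exposed to inhibitor for 48 h. Cell injury quantified as percentage of injured cells from released LDH using a cytotoxicity LDH kit. n = 6; mean ± SD versus DMSO, two-tailed t-test.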

Test [29] shares this target. As to the kind of experiment: Inhibition of EZH2 in mouse MOVAS cells transfected with shATG7 assessed as reduction in cell count at 5 uM measured after 48 hrs by light microscopy. The class given is cell-based. Put shortly: as §5
The target is the same in test [30]. Briefly: Inhibition of EZH2 in mouse MOVAS cells over-expressing AKT assessed as reduction in cell count at 5 uM by light microscopy. It counts as cell-based. The method in brief:
as §5

For test [31] the target is unchanged. Briefly: Inhibition of EZH2 in mouse MOVAS cells assessed as reduction in AKT phosphorylation at 5 uM measured after 24 hrs by Western blot analysis. It counts as cell-based. The method in brief: as §3
The nature of test [32]: Induction of apoptosis in mouse MOVAS cells assessed as late apoptotic cells at 5 uM by flow cytometry. The class given is functional. Put shortly:
as §1

Test [33] addresses Histone-lysine N-methyltransferase EZH2 (Mus musculus) (UniProt Q61188). Briefly: Inhibition of EZH2 in mouse MOVAS cells assessed as reduction in cell count at 5 uM measured after 48 hrs in presence of MEK1 inhibitor PD98059 by light microscopy. The class given is cell-based. The method in brief: as §5
The nature of test [34]: Induction of apoptosis in mouse MOVAS cells assessed as early apoptotic cells at 5 uM by flow cytometry. It counts as functional. Put shortly: as §1
The target in test [35] is Histone-lysine N-methyltransferase EZH2 (Mus musculus) (UniProt Q61188). As to the kind of experiment: Inhibition of EZH2 in mouse MOVAS cells assessed as reduction in H3K27me3 level at 5 uM measured after 24 hrs by Western blot analysis. It counts as cell-based. Put shortly: as §3
The target is the same in test [36]. Briefly: Inhibition of EZH2 in mouse VSMC cells assessed as reduction in cell count at 5 uM for 24 hrs by light microscopic analysis. It counts as cell-based. The following applies: MOVAS.
Test [37] has the same target. Briefly: Inhibition of EZH2 in mouse MOVAS cells assessed as increase in ATG7 expression at 5 uM measured after 24 hrs by Western blot analysis. The class given is cell-based. Put shortly: as §3
Test [38] has the same target. As to the kind of experiment: Inhibition of EZH2 in mouse MOVAS cells transfected with shATG7 assessed as increase in LC3-II expression at 5 uM by Western blot analysis. It counts as cell-based. Put shortly: as §3
For test [39] the target is unchanged. Briefly: Inhibition of EZH2 in mouse MOVAS cells over-expressing AKT assessed as reduction in cell count at 5 uM by cell counting method. The class given is cell-based. Put shortly: as §4
Test [40] shares this target. As to the kind of experiment: Inhibition of EZH2 in mouse MOVAS cells transfected with shATG7 assessed as reduction in cell count at 5 uM measured up to 48 hrs by cell counting method. It counts as cell-based. The method in brief:
as §4

Test [41] has the same target. As to the kind of experiment: Inhibition of EZH2 in mouse MOVAS cells over-expressing AKT assessed as reduction in H3K27me2 level at 5 uM measured after 24 hrs by Western blot analysis. It counts as cell-based. Put shortly: as §3

Chain of Histone-lysine N-methyltransferase EZH2 (Mus musculus) (Q61188 whole entry): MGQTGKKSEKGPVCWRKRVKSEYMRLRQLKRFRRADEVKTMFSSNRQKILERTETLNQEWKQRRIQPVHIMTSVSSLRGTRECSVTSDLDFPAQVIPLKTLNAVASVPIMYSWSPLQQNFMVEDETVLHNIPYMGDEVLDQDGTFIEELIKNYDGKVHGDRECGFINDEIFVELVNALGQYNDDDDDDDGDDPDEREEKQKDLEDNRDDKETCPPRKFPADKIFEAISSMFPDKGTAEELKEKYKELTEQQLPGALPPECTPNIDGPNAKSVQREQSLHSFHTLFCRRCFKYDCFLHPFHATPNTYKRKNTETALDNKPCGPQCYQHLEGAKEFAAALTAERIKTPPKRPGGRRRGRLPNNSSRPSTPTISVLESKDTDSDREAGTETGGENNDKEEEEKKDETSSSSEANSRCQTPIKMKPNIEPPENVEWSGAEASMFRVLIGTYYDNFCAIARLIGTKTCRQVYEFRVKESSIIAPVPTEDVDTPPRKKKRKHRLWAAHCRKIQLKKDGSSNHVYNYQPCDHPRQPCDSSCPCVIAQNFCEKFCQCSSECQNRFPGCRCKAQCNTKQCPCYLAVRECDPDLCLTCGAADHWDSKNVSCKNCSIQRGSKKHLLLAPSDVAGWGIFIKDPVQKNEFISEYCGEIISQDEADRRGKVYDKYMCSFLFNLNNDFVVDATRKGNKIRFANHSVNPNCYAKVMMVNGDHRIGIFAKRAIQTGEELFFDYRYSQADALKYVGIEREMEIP

For `C[S+](C)[O-]` [DIMETHYL SULFOXIDE], the Activity in test [1] is given as 5.96%; in [3], 9.76%. Besides, the result in [2], in [4] and in test [5] was inactive.

Regarding `CCCc1cc(C)[nH]c(=O)c1CNC(=O)c1cc(-c2ccc(N3CCN(C(C)C)CC3)nc2)cc2c1cnn2C(C)C`, the inhibition result in test [6], in test [11], in [16], in test [17], in test [18] and in test [19] was “Active” in each case. The inhibition entry in test [20], in test [22], in [24], in [27], in [28] and in test [30] was “Active” each time. Moreover, the inhibition entry in test [31], in [35], in [36], in test [37], in test [39] and in test [41] was “Active” in each case. Also, the inhibition entry in [7], in test [8], in test [9], in test [12], in test [13] and in [14] was “inactive” throughout. Moreover, the inhibition entry in test [21], in test [25], in test [26], in [29], in test [33] and in test [38] was “inactive” each time. Moreover, the inhibition result in test [40] was “inactive”. The outcome in [10], in test [15] and in [23] was inactive. In addition, the results for the Activity in [32] and in [34] were 6.11% and 8.67%, respectively.
